These results are taken from ChEMBL document CHEMBL6109171, “Design, Synthesis, and Evaluation of a New Fluorescent Ligand for the M2 Muscarinic Acetylcholine Receptor” (ACS Med Chem Lett, 2025).

Active and inactive are the calls of the source. No cut-off for these calls is given here.

The target of data set [1] is T1, Muscarinic acetylcholine receptor M2 (Homo sapiens, UniProt P08172).
T1 sequence (P08172 whole entry): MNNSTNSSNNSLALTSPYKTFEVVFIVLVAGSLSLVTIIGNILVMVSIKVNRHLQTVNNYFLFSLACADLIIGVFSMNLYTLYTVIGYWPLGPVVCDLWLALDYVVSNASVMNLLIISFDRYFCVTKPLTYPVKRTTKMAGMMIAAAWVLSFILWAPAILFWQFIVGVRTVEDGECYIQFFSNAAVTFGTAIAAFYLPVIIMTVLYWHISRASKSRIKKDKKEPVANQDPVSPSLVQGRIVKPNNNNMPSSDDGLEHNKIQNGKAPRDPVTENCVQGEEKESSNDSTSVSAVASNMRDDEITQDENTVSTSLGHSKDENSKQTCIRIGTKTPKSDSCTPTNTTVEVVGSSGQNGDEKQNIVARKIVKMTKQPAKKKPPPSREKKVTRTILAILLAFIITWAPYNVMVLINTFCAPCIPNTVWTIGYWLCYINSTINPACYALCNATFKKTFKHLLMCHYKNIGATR
Briefly: Displacement of [3H]-NMS from human muscarinic M2 receptor expressed in CHO cells. The format is cell-based. Put shortly: (§1)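 Membranes from CHO cells transfected with human M1–M5 receptors; competition binding against the orthosteric antagonist [3H]-N-methylscopolamine. Ki values were taken from the competition curves. Ratios divide the Ki at M1, M3, M4 or M5 by the Ki at M2 from the same assay.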
(In general: In a radioligand displacement assay an active substance lowers the binding of a labelled ligand.)

For data set [2], the target named is Muscarinic acetylcholine receptors; M1 & M2 (Homo sapiens) (UniProt P11229+P08172). Briefly: Selectivity ratio of Ki for displacement of [3H]-NMS from human muscarinic M1 receptor to Ki for displacement of [3H]-NMS from human muscarinic M2 receptor. It is filed as protein assay. In short, it runs like this:
as §1

For data set [3], the target named is Muscarinic acetylcholine receptors; M2 & M3 (Homo sapiens) (UniProt P20309+P08172). Briefly: Selectivity ratio of Ki for displacement of [3H]-NMS from human muscarinic M3 receptor to Ki for displacement of [3H]-NMS from human muscarinic M2 receptor. The format is protein assay. Put shortly:
as §1

The target in data set [4] is Muscarinic acetylcholine receptor M2 and M4 (Homo sapiens) (UniProt P08173+P08172). Briefly: Selectivity ratio of Ki for displacement of [3H]-NMS from human muscarinic M4 receptor to Ki for displacement of [3H]-NMS from human muscarinic M2 receptor. It is filed as protein assay. In short, it runs like this: as §1
The target in data set [5] is Muscarinic acetylcholine receptor M2 and M5 (Homo sapiens) (UniProt P08172+P08912). Briefly: Selectivity ratio of Ki for displacement of [3H]-NMS from human muscarinic M5 receptor to Ki for displacement of [3H]-NMS from human muscarinic M2 receptor. The format is protein assay. In short, it runs like this: as §1
The target of data set [6] is T2, Muscarinic acetylcholine receptor M2 (Homo sapiens) (UniProt P08172).
T2 sequence (whole entry): T1 sequence (P08172 whole entry)
Particulars: HEK293T, filed as antagonist.

Data set [7] in a line: Photostability of compound in PBS buffer at 4 W/450 nm measured after 10 mins. It is filed as physicochemical. In short, it runs like this: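 Probe in PBS (pH 7) under continuous light (4 W, 450 nm); fluorescence intensity was followed over irradiation time up to 10 min.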
Data set [8] has as its target T2, Muscarinic acetylcholine receptor M2 (Homo sapiens). Briefly: Binding affinity to N-terminal human M2 receptor expressed in HEK293T cell pretreated for 5 mins in presence of atropine by BRET assay. To be noted: filed as antagonist, dose <= 1000.0 nM. It is filed as cell-based. On the technique in general: Bioluminescence resonance energy transfer reports proximity on the nanometre scale.

Data set [9] shares this target. Briefly: Binding affinity to human M2 receptor expressed in HEK293T cells by confocal microscopic analysis. The format is cell-based.
The target is the same in data set [10]. Briefly: Binding affinity to human M2 receptor expressed in HEK293T cells measured for 3 min by confocal microscopic analysis. The format is cell-based. To be noted: filed as antagonist.
Data set [11] shares this target. Briefly: Binding affinity to human M2 receptor expressed in HEK293T cells by two-photon microscopic analysis. It is filed as cell-based. Particulars: filed as antagonist.
The target is the same in data set [12]. Briefly: Binding affinity to human M2 receptor expressed in HEK293T cell membrane cells by STED microscopic analysis. Particulars: filed as antagonist. The format is cell membranes.
Data set [13] can be described thus: Selectivity ratio of Ki for binding affinity to M1 receptor (unknown origin) to Ki for displacement of [3H]-Pirenzepine from human muscarinic M2 receptor.
Data set [14] in a line: Selectivity ratio of Ki for binding affinity to M3 receptor (unknown origin) to Ki for displacement of [3H]-Pirenzepine from human muscarinic M2 receptor.
Data set [15] is described as follows: Selectivity ratio of Ki for binding affinity to M4 receptor (unknown origin) to Ki for displacement of [3H]-Pirenzepine from human muscarinic M2 receptor.
Data set [16] can be described thus: Selectivity ratio of Ki for binding affinity to M5 receptor (unknown origin) to Ki for displacement of [3H]-Pirenzepine from human muscarinic M2 receptor.

Muscarinic acetylcholine receptor M2 and M5 (Homo sapiens), sequence (P08912 whole entry, looked up, one chain of several): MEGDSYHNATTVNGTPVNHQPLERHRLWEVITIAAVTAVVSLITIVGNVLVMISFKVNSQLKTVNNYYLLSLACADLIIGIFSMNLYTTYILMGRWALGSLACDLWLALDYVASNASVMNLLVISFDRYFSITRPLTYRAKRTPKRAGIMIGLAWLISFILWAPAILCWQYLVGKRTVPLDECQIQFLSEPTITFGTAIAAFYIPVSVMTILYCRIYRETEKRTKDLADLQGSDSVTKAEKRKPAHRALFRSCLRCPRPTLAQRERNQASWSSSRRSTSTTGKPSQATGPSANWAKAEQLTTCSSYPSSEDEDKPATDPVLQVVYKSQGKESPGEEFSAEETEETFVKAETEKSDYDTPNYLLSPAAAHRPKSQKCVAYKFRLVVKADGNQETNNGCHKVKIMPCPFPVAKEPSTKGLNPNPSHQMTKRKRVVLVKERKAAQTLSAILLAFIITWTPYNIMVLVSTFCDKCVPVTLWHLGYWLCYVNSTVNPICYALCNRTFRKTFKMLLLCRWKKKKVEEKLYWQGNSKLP

One may read the Ki as a measure of affinity in units of concentration, obtained from inhibition or displacement. Low readings indicate tighter binding, high ones weaker binding. For `Cc1cc(/C=C/c2cc3c4c(c2)CCCN4CCC3)cc(C)[n+]1CCN1CCN(CCCCC2CCN(CC(=O)N3c4ccccc4NC(=O)c4ccccc43)CC2)CC1`, in data set [1], the affinity, expressed as Ki, was 1000 pM. Besides, the Ratio Ki in data set [2] was 5; in data set [3], 66; in data set [4], 2.8; in data set [5] it was 132.

Turning to `CN(C)c1ccc2c(-c3ccc(C(=O)NCCNC(=O)CCc4cn(CCCCC5CCN(CC(=O)N6c7ccccc7NC(=O)c7ccccc76)CC5)cn4)cc3C(=O)[O-])c3ccc(=[N+](C)C)cc-3oc2c1`, affinity in data set [1] was put at a Ki of 1700 pM. The Ratio Ki is 3.4 in [2], 72.4 in [3], 2 in data set [4] and 155 in data set [5].

`CC1(C)C(/C=C/C=C/C=C2/N(CCCCCC(=O)NCCNC(=O)CCc3cn(CCCCC4CCN(CC(=O)N5c6ccccc6NC(=O)c6ccccc65)CC4)cn3)c3cccc(S(=O)(=O)O)c3C2(C)C)=[N+](CCCCS(=O)(=O)[O-])c2ccccc21` yielded a Ki in data set [1] of 800 pM. The Ratio Ki worked out at 6.3 in data set [2], 200 in data set [3], 39.8 in data set [4] and 200 in data set [5].

`Nc1ccccc1C(=O)N1CCC(N2CCC(Cc3ccc(S(=O)(=O)c4cccc(Cl)c4)cc3)CC2)CC1`: the Ka in data set [6] is 8.06 10^3/s/M.

In turn, `Cc1cc(/C=C/C=C/c2ccc(N(C)C)cc2)cc(C)[n+]1CCNC(=O)CCc1cn(CCCCC2CCN(CC(=O)N3c4ccccc4NC(=O)c4ccccc43)CC2)cn1` registered an inhibitory constant (Ki) in data set [1] of 900 pM. The Ratio Ki in [2] was 5.4; in data set [3], 93.3; in data set [4], 4.7; in data set [5], 77.6.

Take `O=C(CCCCCNC(=O)COc1ccc(/C=C/C2=[N+]3C(=Cc4ccc(-c5cccs5)n4[B-]3(F)F)C=C2)cc1)NCCNC(=O)CCc1cn(CCCCC2CCN(CC(=O)N3c4ccccc4NC(=O)c4ccccc43)CC2)cn1`: in data set [1], the Ki amounted to 700 pM. Further, the Ratio Ki came to 1.4 in data set [2], 53.7 in data set [3], 0.6 in [4] and 14.5 in data set [5].

`Cc1cc(/C=C/C=C/c2ccc(N(C)C)cc2)cc(C)[n+]1CCN1CCN(CCCCC2CCN(CC(=O)N3c4ccccc4NC(=O)c4ccccc43)CC2)CC1` showed a Ki in [1] of 3200 pM. Besides, the Ratio Ki in data set [2] was 4; in data set [3], 50.1; in data set [4], 3.2; in data set [5], 126.

On to `O=C(CCOCCOCCNC(=O)c1ccc(-c2c3cc(F)c(=O)cc-3oc3cc(O)c(F)cc23)c(C(=O)O)c1)NCCOCCOCCNc1ccccc1C(=O)N1CCC(N2CCC(Cc3ccc(S(=O)(=O)c4cccc(Cl)c4)cc3)CC2)CC1`, for which the Stability result in data set [7] was “Stable”. For the same compound, the Activity result in data set [8] was “Dose-dependent-effect”. In addition, the result in [9] was inactive. Moreover, the result in [10], in data set [11] and in data set [12] was Active.

In the case of `CCN(CC)CC1CCCCN1CC(=O)N1c2ccccc2C(=O)Nc2cccnc21` (stereo not given), the Ratio Ki in data set [13] stood at 7; in [14] it was 16; in data set [15], 4; in [16] it was 44.

`CN(C)c1ccc2c(-c3ccc(C(=O)NCCN4CCN(CCCCC5CCN(CC(=O)N6c7ccccc7NC(=O)c7ccccc76)CC5)CC4)cc3C(=O)[O-])c3ccc(=[N+](C)C)cc-3oc2c1` showed a Ki in data set [1] of 200 pM. The Ratio Ki in data set [2] was determined as 10.7; in data set [3] it was 339; in data set [4] it was 4.1; in data set [5], 741.

`Cc1cc(/C=C/c2cc3c4c(c2)CCCN4CCC3)cc(C)[n+]1CCNC(=O)CCc1cn(CCCCC2CCN(CC(=O)N3c4ccccc4NC(=O)c4ccccc43)CC2)cn1` displayed a Ki in [1] of 1300 pM. In addition, the Ratio Ki came out at 5.2 in data set [2], 51.3 in data set [3], 1.9 in [4] and 30.1 in data set [5].

Take `CCCC(C)(C)C(=O)N(CC)CCCC1CCN(CC(=O)N2c3ccc(Cl)cc3C(=O)Nc3cccnc32)CC1`: the Ratio Ki in data set [13] came to 355; in data set [14], 26; in data set [15], 6; in data set [16], 48.
